Source: PubChem BioAssay (several laboratories)
A selection: hits, their analogues and other compounds. The true share with any hit is near 3.2%.
MEKK3 PB1 HTS – raises or lowers MEK5 binding to the human MEKK3 PB1 domain; binding response (% of control), % at 10 µM; bead-based flow cytometry, Alexa488-MEK5 binding to MEKK3; actives lie on both sides; 0 = blocked by unlabeled MEK5, 100 = vehicle; 290,000 compounds, 1.4% hits; AID 1529;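 active means binding response more than 3 SD above or below the average of its plate-row segment, actives on both sides; inconclusive means wells at one plate position flagged as instrument error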;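 further: Alexa488 bead fluorescence after subtracting the streptavidin-only scavenger bead signal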
Target sequence (Q99759 whole entry, looked up, the tested form may be a part): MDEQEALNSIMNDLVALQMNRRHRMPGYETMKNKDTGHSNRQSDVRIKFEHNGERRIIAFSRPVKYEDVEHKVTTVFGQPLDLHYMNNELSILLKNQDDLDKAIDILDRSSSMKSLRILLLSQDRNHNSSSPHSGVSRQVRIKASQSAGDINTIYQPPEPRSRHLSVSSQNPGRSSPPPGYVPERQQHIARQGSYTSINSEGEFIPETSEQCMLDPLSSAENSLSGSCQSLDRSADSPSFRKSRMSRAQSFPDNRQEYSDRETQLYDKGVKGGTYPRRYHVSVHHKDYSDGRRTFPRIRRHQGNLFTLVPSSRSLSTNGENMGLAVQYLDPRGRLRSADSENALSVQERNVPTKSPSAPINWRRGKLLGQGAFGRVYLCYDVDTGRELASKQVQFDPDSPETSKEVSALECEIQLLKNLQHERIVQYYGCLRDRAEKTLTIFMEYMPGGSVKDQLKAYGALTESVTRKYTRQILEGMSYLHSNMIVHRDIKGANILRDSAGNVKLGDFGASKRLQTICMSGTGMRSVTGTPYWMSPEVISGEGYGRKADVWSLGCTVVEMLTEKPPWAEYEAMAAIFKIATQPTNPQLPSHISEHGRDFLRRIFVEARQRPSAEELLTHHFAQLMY
MEKK2mut PB1 HTS – signal of MEK5 binding to mutant human MEKK2 PB1 domain; 290,000 compounds, 0.35% hits; bead flow cytometry, Alexa488-MEK5 binding to MEKK2 mutant; percent response, % at 10 µM; AID 1530; in the data active means percent response above about 24%, passing the limit was not always enough
DSG3 Ab inh – inhibitors of pemphigus antibody binding to human desmoglein-3. P32926. DSG3-coupled beads, scFv-anti-DSG3-GFP binding, flow cytometry; active compounds read low. binding (percent of control), % at 10 µM. 310,000 compounds, 0.48% hits;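 active means binding more than 3 SD below its plate's average and above zero; inconclusive means below that plate limit but binding exactly zero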;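 further: hits lower antibody fragment binding to DSG3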
UBC13 polyUb – blocks human UBC13 polyubiquitin chain formation. TR-FRET. inhibition, % at 20 µM. 330,000 compounds, 0.47% hits; in the data active means inhibition above about 45%, passing the limit was not always enough; inconclusive means no clear call, values can overlap the other calls
MEKK2wt PB1 HTS – raises or lowers MEK5 binding to wildtype human MEKK2 PB1 domain; Q9Y2U5; bead flow cytometry, Alexa488-MEK5 binding to MEKK2 WT; actives lie on both sides; binding response (% of control), % at 10 µM; 290,000 compounds, 1.1% hits; AID 1531; in the data active means binding response below about 67% or above about 130%; inconclusive means no clear call, values can overlap the other calls; inactive means in between
Apaf-1 inh – human Apaf-1 inhibition; O14727; reconstituted apoptosome caspase-3 activity, DEVD-Rh110 fluorescence; inhibition, % at 20 µM; 330,000 compounds, 0.71% hits; AID 489030; active means inhibition of at least 40% at 20 µM
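Assay system – apoptosome proteins · Medium – Hepes buffer, pH 7.5 · Also added – cytochrome c with DEVD-Rh110 · Timing – 30 min compound preincubation, 50 min activation, room temperature · Detection – Rh110 fluorescence, excitation 480 nm, emission 540 nm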
MEKK2wt confirm – raises or lowers MEK5 binding to wildtype human MEKK2, retest. shares compounds with MEKK3 PB1 HTS. bead flow cytometry, Alexa488-MEK5 binding to MEKK2 WT; actives lie on both sides. binding response (% of control), % at 10 µM. 5,900 compounds, 2.4% hits; in the data active means binding response below about 16% or above about 210%; inactive means in between
MEKK2mut-MEK5 – signal of MEK5 binding to mutant human MEKK2, retest; 5,900 compounds, 2% hits; bead flow cytometry, Alexa488-MEK5 binding to MEKK2 mutant; shares compounds with MEKK3 PB1 HTS; percent response, % at 10 µM; in the data active means percent response mostly above about 71%, no sharp cut-off; inactive means mostly below about 38%;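 further: higher means compound restores mutant binding toward wildtype level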
MEKK3 confirm – confirmation of inhibitors of MEK5 binding to human MEKK3 | shares compounds with MEKK3 PB1 HTS | bead flow cytometry, Alexa488-MEK5 binding to MEKK3; active compounds read low | binding response (% of control), % at 10 µM | 5,900 compounds, 1.8% hits | AID 1894;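 active means binding response below 72% of control, or above a set upper limit, though filed actives all read lower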;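 further: lower values mean stronger disruption of MEK5 binding to MEKK3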
Hits are given with their value; i = inactive; ? = inconclusive; nt = not tested or not shown; [ ] = remark or other dose.

SMILES	MEKK3 PB1 HTS	MEKK2mut PB1 HTS	DSG3 Ab inh	UBC13 polyUb	MEKK2wt PB1 HTS	Apaf-1 inh	MEKK2wt confirm	MEKK2mut-MEK5	MEKK3 confirm
CCCCC(=O)N/N=C/c1c(O)n(CC)c(=S)[nH]c1=O	2.0[inhibitor]	i	i	i	1.0[inhibitor]	i	i	i	i
COc1ccc(OC)c(N2C(=O)/C(=C/c3ccco3)C(=O)NC2=S)c1	i	i	nt	?	66.0[inhibitor]	72.6	i	i	i
O=C1NC(=S)N(c2ccc(F)cc2)C(=O)/C1=C/c1ccco1	i	i	nt	?	i	70	nt	nt	nt
N#CC1c2ccccc2-n2nncc2CN1S(=O)(=O)c1ccccc1 (centres undefined)	nt	nt	i	nt	nt	nt	nt	nt	nt
CC[n+]1c(SC)ccc2cc(OC)ccc21	175.0	i	nt	i	i	i	i	i	i
CN1CC[C@@]2(C)c3cc(O)ccc3N(C)C2O1 (some centres undefined)	i	i	i	i	i	92	nt	nt	nt
CCOP(=O)(OCC)C(O)c1ccc(OC)cc1 (centres undefined)	i	i	i	i	i	i	nt	nt	nt
COC(=O)C1C=C2c3cccc4[nH]cc(c34)CC2N(C)C1 (centres undefined)	i	i	nt	i	i	55.8	nt	nt	nt
CN1CCCC1CCOC(C)(c1ccccc1)c1ccc(Cl)cc1 (centres undefined)	nt	nt	i	nt	nt	nt	nt	nt	nt
Cc1cc(N2C(=O)C3CCCN3C2c2ccccc2)no1 (centres undefined)	i	i	nt	i	i	i	nt	nt	nt
CCN1CCN(c2cc(N3CCCC3)c([N+](=O)[O-])cc2F)CC1	i	i	i	i	i	i	nt	nt	nt
CCCNC1=C(C)C(=O)C2=C(C1=O)C(COC(N)=O)[C@]1(OC)C3NC3CN21 (some centres undefined)	i	i	i	i	i	57	nt	nt	nt
CCOC(=O)C1(c2ccccc2)CCN(CCC(C#N)(c2ccccc2)c2ccccc2)CC1	i	i	i	i	136.0	i	i	i	i
C=CCN(CC#CCOc1ccccc1OC)CC=C	i	i	nt	i	i	i	nt	nt	nt
C[n+]1c2ccccc2nc2ccc(NCCO)cc21	i	i	i	i	i	94	nt	nt	nt
COc1ccc(CCNC(C)CCc2ccc(OC)cc2)cc1 (centres undefined)	i	i	i	i	i	i	nt	nt	nt
CSCCC(N=Cc1c(O)n(-c2ccc(Cl)cc2)c(=O)[nH]c1=O)C(=O)OC(C)(C)C (centres undefined)	i	i	i	i	i	i	nt	nt	nt
Clc1ccc(CSC(Cn2ccnc2)c2ccc(Cl)cc2Cl)cc1 (centres undefined)	i	i	i	i	i	i	nt	nt	nt
Nc1c(C(=O)NCc2ccco2)c2nc3ccccc3nc2n1CCN1CCCCC1	122.0	29.0	i	i	146.0	i	i	i	i
COc1ccc(N2C(=O)/C(=C/c3cc(C)n(-c4ccc(C)cn4)c3C)C(=O)NC2=S)c(OC)c1	i	i	i	i	33.0[inhibitor]	i	i	i	i
Cc1nc(N2CCN(Cc3ccc4c(c3)OCO4)CC2)[nH]c(=O)c1C	i	i	i	i	i	i	nt	nt	nt
O=C1NC(=S)N(c2ccc(F)cc2)C(=O)/C1=C\c1ccoc1	i	i	i	nt	i	nt	nt	nt	nt
COC(=O)C1C(O)CC2CCC1N2C (centres undefined)	nt	nt	i	i	nt	i	nt	nt	nt
CCn1nc(-c2ccccc2)nc2c(=O)n(C)c(=O)nc1-2	i	i	i	i	i	98	nt	nt	nt
C=CCN1C(=O)NC(=O)/C(=C/c2ccc(OC)c(CSc3ccccn3)c2)C1=O	80.0[inhibitor]	i	i	i	i	i	i	i	i
SMILES	MEKK3 PB1 HTS	MEKK2mut PB1 HTS	DSG3 Ab inh	UBC13 polyUb	MEKK2wt PB1 HTS	Apaf-1 inh	MEKK2wt confirm	MEKK2mut-MEK5	MEKK3 confirm
CCOc1cc(C2C(C#N)=C(N)Oc3c2c(=O)oc2ccccc32)ccc1OC(=O)c1cccs1 (centres undefined)	129.0	i	i	i	i	i	i	i	i
CSc1ccc(C(=O)C2CCCN(Cc3cc4ccccc4[nH]3)C2)cc1 (centres undefined)	i	i	i	i	217.0	i	i	i	i
COc1cccc(CNCCc2c[nH]c3ccccc23)c1OC	i	i	nt	i	147.0	i	i	i	i
C#C[C@]1(O)CC[C@H]2[C@@H]3[C@H](O)C[C@H]4C[C@@H](O)CC[C@]4(C)[C@H]3CC[C@@]21C	nt	nt	i	nt	nt	nt	nt	nt	nt
CN(C)S(=O)(=O)c1cc(NC(=O)COC(=O)Cc2ccccc2)ccc1Cl	i	i	88	i	i	i	nt	nt	nt
CN1C(=O)/C(=C/C=C/c2ccco2)C(=O)NC1=S	i	i	19	i	i	i	nt	nt	nt
NC(=O)c1ccc(N=Cc2c(O)n(Cc3ccco3)c(=O)[nH]c2=O)cc1	i	i	79.5	i	i	i	nt	nt	nt
COc1ccc(-c2cc(-c3ccccc3)[n+](C)c(-c3ccccc3)c2)cc1	i	i	i	i	i	i	nt	nt	nt
